Experimental findings from ChEMBL document CHEMBL4350999, “Enhanced tumor retention of NTSR1-targeted agents by employing a hydrophilic cysteine cathepsin inhibitor” (Eur J Med Chem, 2019) are described below.

A short description of data set [1]: Stability of 177Lu labelled compound in human serum assessed as parent compound remaining at 37 degC after 1 hr RP-HPLC analysis. Format: ADME, cell-free. As to conditions: read-out: Stability. In a few lines:
(§1)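 Radioconjugate (1.5 mCi, 55.5 MBq) was incubated in 300 μL human serum at 37 °C. At 1, 3 and 24 h, acetonitrile was added and samples were spun at 12,000×g for 5 min. Supernatant was dried under nitrogen, reconstituted in water and analyzed by radio-HPLC.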

Data set [2] is described as follows: Stability of 177Lu labelled compound in human serum assessed as parent compound remaining at 37 degC after 3 hrs by RP-HPLC analysis. Format: ADME, cell-free. The settings on record: read-out: Stability. In a few lines: as §1
A short description of data set [3]: Stability of 177Lu labelled compound in human serum assessed as parent compound remaining at 37 degC after 24 hrs by RP-HPLC analysis. As to conditions: read-out: Stability. The class given is ADME, cell-free. In a few lines: as §1
Data set [4] has as its target Neurotensin receptor type 1 (Homo sapiens, UniProt P30989). In words: Displacement of [177Lu] DOTA-beta-ala-[N-alpha-Me8, Dmt11, Tle12] NT6-13 from neurotensin receptor in human HT-29 cells incubated for 45 mins by gamma counter analysis. The class given is cell-based. Put shortly:
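HT-29 cells (~1 × 10^6) in McCoy's 5A with HEPES and 2 mg/mL BSA, pH 7.4. Incubated 45 min at 37 °C with 177Lu-N1 (100,000 cpm) plus conjugate at 5 nM–1 μM. Cells washed, bound activity gamma-counted, IC50 obtained by nonlinear regression; biological triplicate.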

Data set [5] in a line: Drug localization in endolysosomal vesicles of human HT-29 cells measured at 2 hrs using Eu labelled compound by lysotracker green staining based confocal microscopic analysis. Format: ADME, subcellular. The settings on record: ht-29, 2 h. Put shortly:
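HT-29 cells (1.25 × 10^5/well) incubated 2 h at 37 °C with natEu conjugate (5 μM), with or without N1 (20 μM). Lysotracker Green (100 nM) added for 1 h; cells washed, formaldehyde-fixed and imaged confocally at 405/488 nm excitation. Mean pixel intensity normalized to cell count.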

Another data set addresses Cathepsin B (Homo sapiens, UniProt P07858). Description: Binding affinity to cathepsin B in human HT-29 cells assessed as intracellular adduct formation at 0.74 MBq incubated for 4 hrs using 177Lu labelled compound by SDS-PAGE analysis. Format: cell-based. Further details: dose or concentration left out as unconfirmed. Put shortly: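 HT-29 cells (1 × 10^6/well) incubated 4 h at 37 °C with 177Lu conjugate (20 μCi, 0.74 MBq) in 1 mL medium, with or without E-64 (10 μM) or NTSR1 peptide N1 (20 μM). Cells washed and refed; at set times cells pooled, RIPA-lysed with protease inhibitor. Lysates heated 85 °C 2 min, run on 16% tris-glycine SDS-PAGE, and phosphor autoradiography taken after 72 h exposure.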

Data set [6] can be described thus: Drug retention in tumor of mouse xenografted with human HT-29 cells assessed as conjugate adduct formation at 29.6 MBq measured after 72 hrs using 177Lu labelled compound by SDS-PAGE analysis. The class given is ADME, tissue-based, Neoplasm. As to conditions: in vivo. In a few lines:
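HT-29 xenograft mice given 800 μCi (29.6 MBq) 177Lu conjugate i.v. and killed at 72 h. Tumor, liver and kidney homogenized in RIPA with protease inhibitor and supernatants run on SDS-PAGE autoradiography. Other supernatant aliquots filtered through 10 kDa MWCO devices to give the % macromolecule-associated radioactivity; n = 3.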
In general terms: Xenograft models place foreign cells or tissue in a host animal.

The next data set concerns the target Procathepsin L (Homo sapiens, UniProt P07711). In words: Binding affinity to human liver cathepsin L assessed as protein-conjugate adduct formation incubated for 30 mins using 177Lu labelled compound by SDS-PAGE analysis. Put shortly:
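Purified human liver CatB or CatL (3 nM) in 50 mM sodium acetate/1 mM EDTA pH 5.0 incubated 30 min with 177Lu conjugate (500,000 cpm) in Tris/MgCl2/DTT buffer pH 5.5, alone or with E-64 (10 μM) or N1 (20 μM). Mixtures heated 85 °C 2 min, run on 16% tris-glycine gel at 110 V for 90 min, and read by phosphor autoradiography.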

Data set [7] is described as follows: Ratio of drug uptake in SCID mouse xenograted with human HT-29 cells assessed as tumour retention to drug uptake in lung of SCID mouse xenografted with human HT-29 cells measured after 4 hrs using 177Lu labelled compound. Format: ADME, tissue-based, Tumor/Lung. Put shortly: (§2)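 Female SCID mice (5 weeks old) received s.c. flank HT-29 cells (5 × 10^6 in Matrigel). At ~80 mm3, two weeks later, mice were randomized and given 10 μCi (0.37 MBq) of purified 177Lu conjugate i.v. by tail vein. Mice were killed at 4, 24 or 72 h. Tissues were weighed and gamma counted as %ID/g, mean ± SD, n = 5. Tumor-to-tissue ratios were calculated.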

Data set [8] is described as follows: Ratio of drug uptake in SCID mouse xenograted with human HT-29 cells assessed as tumour retention to drug uptake in pancreas of SCID mouse xenografted with human HT-29 cells measured after 4 hrs using 177Lu labelled compound. Format: ADME, tissue-based, Tumor/Pancreas. Put shortly:
as §2

A short description of data set [9]: Ratio of drug uptake in SCID mouse xenograted with human HT-29 cells assessed as tumour retention to drug uptake in spleen of SCID mouse xenografted with human HT-29 cells measured after 4 hrs using 177Lu labelled compound. The class given is ADME, tissue-based, Tumor/Spleen. Put shortly: as §2
Data set [10] is described as follows: Ratio of drug uptake in SCID mouse xenograted with human HT-29 cells assessed as tumour retention to drug uptake in small intestine of SCID mouse xenografted with human HT-29 cells measured after 4 hrs using 177Lu labelled compound. Format: ADME, tissue-based, Tumor/Small intestine. In a few lines: as §2
Data set [11] is described as follows: Ratio of drug uptake in SCID mouse xenograted with human HT-29 cells assessed as tumour retention to drug uptake in liver of SCID mouse xenografted with human HT-29 cells measured after 24 hrs using 177Lu labelled compound. The class given is ADME, tissue-based, Tumor/Liver. In a few lines: as §2
The nature of data set [12]: Ratio of drug uptake in SCID mouse xenograted with human HT-29 cells assessed as tumour retention to drug uptake in pancreas of SCID mouse xenografted with human HT-29 cells measured after 24 hrs using 177Lu labelled compound. Format: ADME, tissue-based, Tumor/Pancreas. In a few lines:
as §2

Data set [13] can be described thus: Ratio of drug uptake in SCID mouse xenograted with human HT-29 cells assessed as tumour retention to drug uptake in small intestine of SCID mouse xenografted with human HT-29 cells measured after 24 hrs using 177Lu labelled compound. The class given is ADME, tissue-based, Tumor/Small intestine. Put shortly:
as §2

Data set [14] can be described thus: Ratio of drug uptake in SCID mouse xenograted with human HT-29 cells assessed as tumour retention to drug uptake in liver of SCID mouse xenografted with human HT-29 cells measured after 72 hrs using 177Lu labelled compound. The class given is ADME, tissue-based, Tumor/Liver. In a few lines:
as §2

Data set [15] is described as follows: Ratio of drug uptake in SCID mouse xenograted with human HT-29 cells assessed as tumour retention to drug uptake in small intestine of SCID mouse xenografted with human HT-29 cells measured after 72 hrs using 177Lu labelled compound. The class given is ADME, tissue-based, Tumor/Small intestine. Put shortly: as §2
The nature of data set [16]: Ratio of drug uptake in SCID mouse xenograted with human HT-29 cells assessed as tumour retention to drug uptake in large intestine of SCID mouse xenografted with human HT-29 cells measured after 72 hrs using 177Lu labelled compound. Format: ADME, tissue-based, Tumor/Large intestine. Put shortly: as §2
Data set [17] is described as follows: Ratio of drug uptake in SCID mouse xenograted with human HT-29 cells assessed as tumour retention to drug uptake in muscle of SCID mouse xenografted with human HT-29 cells measured after 72 hrs using 177Lu labelled compound. The class given is ADME, tissue-based, Tumor/Muscle. Put shortly: as §2
A short description of data set [18]: Ratio of drug uptake in SCID mouse xenograted with human HT-29 cells assessed as tumour retention to drug uptake in spleen of SCID mouse xenografted with human HT-29 cells cotreated with D-lysine at 40 mg/kg measured after 24 hrs using 177Lu labelled compound. Format: ADME, organism-based, Tumor/Spleen. As to conditions: in vivo.

The structures appear in SMILES notation. pIC50: −log10 of the molar value. Active and inactive are the calls of the source. No cut-off for these calls is given here.

Procathepsin L, sequence (P07711 114-333 limits assumed): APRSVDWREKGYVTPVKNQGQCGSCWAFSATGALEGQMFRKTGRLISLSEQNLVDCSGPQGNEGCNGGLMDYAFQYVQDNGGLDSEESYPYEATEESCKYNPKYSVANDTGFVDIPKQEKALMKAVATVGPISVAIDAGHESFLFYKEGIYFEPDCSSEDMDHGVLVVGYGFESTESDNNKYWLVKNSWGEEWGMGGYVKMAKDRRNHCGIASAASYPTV
Neurotensin receptor type 1, sequence (P30989 whole entry): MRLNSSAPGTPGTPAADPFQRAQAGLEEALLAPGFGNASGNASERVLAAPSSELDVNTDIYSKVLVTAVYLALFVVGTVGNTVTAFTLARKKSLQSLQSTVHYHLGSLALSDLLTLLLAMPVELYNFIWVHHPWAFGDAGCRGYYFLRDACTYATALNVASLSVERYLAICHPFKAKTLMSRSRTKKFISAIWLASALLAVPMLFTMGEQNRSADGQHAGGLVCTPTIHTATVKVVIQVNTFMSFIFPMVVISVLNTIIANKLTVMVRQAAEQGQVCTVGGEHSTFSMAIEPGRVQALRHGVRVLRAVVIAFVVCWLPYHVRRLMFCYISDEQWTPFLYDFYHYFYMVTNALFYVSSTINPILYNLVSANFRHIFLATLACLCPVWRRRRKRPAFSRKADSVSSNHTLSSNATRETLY

As to `Cc1cc(O)cc(C)c1C[C@H](NC(=O)[C@@H]1CCCN1C(=O)[C@H](CCCNC(=N)N)NC(=O)[C@H](CCCNC(=N)N)N(C)C(=O)[C@@H]1CCCN1C(=O)[C@H](CCCCN)NC(=O)[C@@H](CO)NC(=O)[C@@H](CO)NC(=O)[C@@H](CO)NC(=O)[C@H](Cc1cn(CCNC(=O)[C@H](CCCNC(=N)N)NC(=O)[C@H](CC(C)C)NC(=O)CCC(=O)O)nn1)NC(=O)CN1CCN(CC(=O)O)CCN(CC(=O)O)CCN(CC(=O)O)CC1)C(=O)N[C@H](C(=O)N[C@@H](CC(C)C)C(=O)O)C(C)(C)C`, the remaining at 1 h in [1] amounted to 84.7%. Besides, the remaining at 3 h in [2] turned out to be 74.3%. Besides, the remaining at 24 h in data set [3] is 49.5%. Besides, the pIC50 (commonly the negative decadic logarithm of the IC50, by convention in mol/L) in data set [4] was 7.20. The Drug uptake entry in data set [5] is given as “Active”; in data set [6], “Not Active”. The result on Cathepsin B and at Procathepsin L was inactive.
In the case of `Cc1cc(C)c(C(=O)OCC(=O)[C@H](CCCCNC(=O)CNC(=O)[C@@H](CO)NC(=O)[C@@H](CO)NC(=O)[C@@H](CO)NC(=O)Cn2cc(C[C@H](NC(=O)CN3CCN(CC(=O)O)CCN(CC(=O)O)CCN(CC(=O)O)CC3)C(=O)N[C@H](CO)C(=O)N[C@H](CO)C(=O)N[C@H](CO)C(=O)N[C@@H](CCCCN)C(=O)N3CCC[C@H]3C(=O)N(C)[C@@H](CCCNC(=N)N)C(=O)N[C@@H](CCCNC(=N)N)C(=O)N3CCC[C@H]3C(=O)N[C@@H](Cc3c(C)cc(O)cc3C)C(=O)N[C@H](C(=O)N[C@@H](CC(C)C)C(=O)O)C(C)(C)C)nn2)NC(=O)[C@H](Cc2ccccc2)NC(=O)OCc2ccccc2)c(C)c1`, the Ratio in data set [7] is on record as 1.9; in [8], 9; in data set [9], 0.5; in data set [10], 1.3; in [11], 0.5; in data set [12] it was 17. In addition, the Ratio was 2 in [13]; 0.6 in data set [14]; 0.9 in data set [15]; 1.9 in data set [16]; 16 in [17].
In the case of `Cc1cc(O)cc(C)c1C[C@H](NC(=O)[C@@H]1CCCN1C(=O)[C@H](CCCNC(=N)N)NC(=O)[C@H](CCCNC(=N)N)N(C)C(=O)[C@@H]1CCCN1C(=O)[C@H](CCCCN)NC(=O)[C@@H](CO)NC(=O)[C@@H](CO)NC(=O)[C@@H](CO)NC(=O)[C@H](Cc1cn(CCNC(=O)[C@H](CCCNC(=N)N)NC(=O)[C@H](CC(C)C)NC(=O)C2OC2C(=O)O)nn1)NC(=O)CN1CCN(CC(=O)O)CCN(CC(=O)O)CCN(CC(=O)O)CC1)C(=O)N[C@H](C(=O)N[C@@H](CC(C)C)C(=O)O)C(C)(C)C` (some centres undefined), in [1], the remaining at 1 h turned out to be 93.6%. The remaining at 3 h in data set [2] came to 65.6%. The remaining at 24 h in data set [3] came to 36.9%. In data set [4], the pIC50 is 7.22. The Drug uptake result in data set [5] and in data set [6] was “Active” throughout. The result at Cathepsin B and at Procathepsin L was Active. Moreover, the Ratio in data set [7] worked out at 12.3; in data set [8], 38; in data set [9] it was 5; in [10] it was 1.85; in data set [11], 8.5; in data set [12] it was 36. The Ratio came to 2 in data set [13]; 8 in [18]; 5.9 in data set [14]; 1.7 in [15]; 5.5 in data set [16]; 153 in [17].
